# Tests used:
# NCI-H322M = test: Antiproliferative activity against human NCI-H322M cells assessed as cell growth inhibition by measuring lethal concentration incubated for 48 hrs by sulforhodamine B assay; assay type: functional; conditions: read-out: LC50 (the source's name)
# RXF 393 = test: Growth inhibition against human RXF 393 cells assessed as total growth inhibitory concentration incubated for 48 hrs by sulforhodamine B assay; assay type: functional
# SNB-19 = test: Growth inhibition against human SNB-19 cells assessed as total growth inhibitory concentration incubated for 48 hrs by sulforhodamine B assay; assay type: functional
# Hs-578T = test: Antiproliferative activity against human Hs-578T cells assessed as cell growth at 0.00000001 M incubated for 48 hrs by SRB assay relative to control; assay type: functional; conditions: dose 10 nM, read-out: Activity
# Summary of the method: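 NCI-60 five-dose mode, 10^-4 to 10^-8 M in 10-fold steps. RPMI 1640, 5% FBS, 2 mM L-glutamine; 24 h preincubation, then 48 h drug exposure at 37 °C. Stocks in DMSO at 400× the top concentration, diluted in medium with gentamicin. TCA fixation, SRB staining, absorbance at 515 nm. Percent growth from time-zero (Tz), control (C) and test (Ti) readings.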
# UO-31 = test: Antiproliferative activity against human UO-31 cells assessed as cell growth at 0.0000001 M incubated for 48 hrs by SRB assay relative to control; assay type: functional; conditions: dose 100 nM, read-out: Activity
# HL-60 = test: Antiproliferative activity against human HL-60 cells assessed as cell growth at 0.000001 M incubated for 48 hrs by SRB assay relative to control; assay type: functional; conditions: read-out: Activity
# Summary of the method: (§1)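 NCI-60 five-dose screen (10^-4 to 10^-8 M). Cells grown in RPMI 1640 with 5% FBS and 2 mM L-glutamine, plated at 5,000-40,000 cells/well and preincubated 24 h. Drug given from DMSO stock, then 48 h at 37 °C, 5% CO2. For adherent lines, cells fixed with cold TCA, SRB-stained and read at 515 nm. Percent growth taken against time-zero and untreated control.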
# IGROV-1 = test: Antiproliferative activity against human IGROV-1 cells assessed as cell growth at 0.000001 M incubated for 48 hrs by SRB assay relative to control; assay type: functional; conditions: read-out: Activity
# HOP-62 = test: Antiproliferative activity against human HOP-62 cells assessed as cell growth at 0.00001 M incubated for 48 hrs by SRB assay relative to control; assay type: functional; conditions: read-out: Activity; summary of the method: as §1
# NCI-H522 = test: Antiproliferative activity against human NCI-H522 cells assessed as cell growth at 0.00001 M incubated for 48 hrs by SRB assay relative to control; assay type: functional; conditions: read-out: Activity
# MCF7 = test: Antiproliferative activity against human MCF7 cells assessed as cell growth at 0.00001 M incubated for 48 hrs by SRB assay relative to control; assay type: functional; conditions: read-out: Activity
# SK-MEL-28 = test: Antiproliferative activity against human SK-MEL-28 cells assessed as cell growth at 0.0001 M incubated for 48 hrs by SRB assay relative to control; assay type: functional; conditions: read-out: Activity
# OVCAR-8 = test: Antiproliferative activity against human OVCAR-8 cells assessed as cell growth at 0.0001 M incubated for 48 hrs by SRB assay relative to control; assay type: functional; conditions: read-out: Activity
# Calf thymus DNA [1] = test: Binding affinity to calf thymus DNA assessed as fluorescence quenching intensity at 5 uM at temperature of 308 K by fluorescence spectroscopic method relative to control; assay type: nucleic-acid assay; conditions: Bos taurus
# Calf thymus DNA [2] = test: Binding affinity to calf thymus DNA assessed as quenching constant at temperature of 318 K by fluorescence spectroscopic method; assay type: nucleic-acid assay; conditions: Bos taurus
# Calf thymus DNA [3] = test: Binding affinity to calf thymus DNA assessed as DNA intercalation by measuring Stem-Volmer quenching constant at temperature of 318 K by fluorescence spectroscopic method; assay type: nucleic-acid assay; conditions: Bos taurus
# MDA-MB-231 = test: Antiproliferative activity against human MDA-MB-231 cells assessed as cell growth inhibition by measuring lethal concentration incubated for 48 hrs by sulforhodamine B assay; assay type: functional; conditions: read-out: LC50 (the source's name)
# UACC-257 = test: Antiproliferative activity against human UACC-257 cells assessed as cell growth inhibition by measuring lethal concentration incubated for 48 hrs by sulforhodamine B assay; assay type: functional; conditions: read-out: LC50 (the source's name)
# Summary of the method: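 NCI-60 five-dose screen (10^-4 to 10^-8 M, 10-fold dilutions; DMSO stocks). Cells in RPMI 1640 with 5% FBS and 2 mM L-glutamine, preincubated 24 h, then exposed 48 h at 37 °C, 5% CO2. Fixed with cold TCA, stained with 0.4% SRB, absorbance read at 515 nm. Time-zero plates used as reference. LC50 taken from [(Ti-Tz)/Tz]×100 […].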
# LOX IMVI [4] = test: Antiproliferative activity against human LOX IMVI cells assessed as cell growth inhibition by measuring lethal concentration incubated for 48 hrs by sulforhodamine B assay; assay type: functional; conditions: read-out: LC50 (the source's name)
# SF-295 = test: Antiproliferative activity against human SF-295 cells assessed as cell growth inhibition by measuring lethal concentration incubated for 48 hrs by sulforhodamine B assay; assay type: functional; conditions: read-out: LC50 (the source's name)
# HCT-116 = test: Antiproliferative activity against human HCT-116 cells assessed as cell growth inhibition by measuring lethal concentration incubated for 48 hrs by sulforhodamine B assay; assay type: functional; conditions: read-out: LC50 (the source's name)
# COLO 205 = test: Antiproliferative activity against human COLO 205 cells assessed as cell growth inhibition by measuring lethal concentration incubated for 48 hrs by sulforhodamine B assay; assay type: functional; conditions: read-out: LC50 (the source's name)
# SN12C = test: Growth inhibition against human SN12C cells assessed as total growth inhibitory concentration incubated for 48 hrs by sulforhodamine B assay; assay type: functional
# SK-OV-3 = test: Growth inhibition against human SK-OV-3 cells assessed as total growth inhibitory concentration incubated for 48 hrs by sulforhodamine B assay; assay type: functional
# OVCAR-5 = test: Growth inhibition against human OVCAR-5 cells assessed as total growth inhibitory concentration incubated for 48 hrs by sulforhodamine B assay; assay type: functional
# SW-620 = test: Growth inhibition against human SW620 cells assessed as total growth inhibitory concentration incubated for 48 hrs by sulforhodamine B assay; assay type: functional
# K562 [5] = test: Growth inhibition against human K562 cells assessed as total growth inhibitory concentration incubated for 48 hrs by sulforhodamine B assay; assay type: functional
# K562 [6] = test: Growth inhibition against human K562 cells incubated for 48 hrs by sulforhodamine B assay; assay type: functional
# MOLT-4 = test: Antiproliferative activity against human MOLT-4 cells assessed as cell growth at 0.00001 M incubated for 48 hrs by SRB assay relative to control; assay type: functional; conditions: read-out: Activity
# NCI-H226 = test: Antiproliferative activity against human NCI-H226 cells assessed as cell growth at 0.00001 M incubated for 48 hrs by SRB assay relative to control; assay type: functional; conditions: read-out: Activity
# K562 [7] = test: Antiproliferative activity against human K562 cells assessed as cell growth at 0.0001 M incubated for 48 hrs by SRB assay relative to control; assay type: functional; conditions: read-out: Activity
# U-251 = test: Antiproliferative activity against human U-251 cells assessed as cell growth at 0.0001 M incubated for 48 hrs by SRB assay relative to control; assay type: functional; conditions: read-out: Activity
# LOX IMVI [8] = test: Antiproliferative activity against human LOX IMVI cells assessed as cell growth at 0.0001 M incubated for 48 hrs by SRB assay relative to control; assay type: functional; conditions: read-out: Activity
# NCI/ADR-RES = test: Antiproliferative activity against human NCI/ADR-RES cells assessed as cell growth at 0.0001 M incubated for 48 hrs by SRB assay relative to control; assay type: functional; conditions: read-out: Activity
smiles,measurement,setting,value
c1ccc(Cn2cnc3ccc(-c4nc(-c5ccc6c(c5)ncn6C5CCCCC5)cn5ccnc45)cc32)cc1,CC50,NCI-H322M,> 100 µM
same,TGI,RXF 393,2.75 µM
same,TGI,SNB-19,> 100 µM
same,growth at 0.01 µM,Hs-578T,99%
same,growth at 0.1 µM,UO-31,86%
same,growth at 1 µM,HL-60,113%
same,growth at 1 µM,IGROV-1,73%
same,growth at 10 µM,HOP-62,-15%
same,growth at 10 µM,NCI-H522,-37%
same,growth at 10 µM,MCF7,2%
same,growth at 100 µM,SK-MEL-28,13%
same,growth at 100 µM,OVCAR-8,-2%
COc1ccc(-c2cn3ccnc3c(-c3ccc4ncn(C5CCCCC5)c4c3)n2)cc1,Activity,Calf thymus DNA [1],65%
same,Kq,Calf thymus DNA [2],0.73 10^12/M/s
same,KSV,Calf thymus DNA [3],0.73 10^4/M
same,CC50,MDA-MB-231,> 100 µM
same,CC50,UACC-257,> 100 µM
same,CC50,LOX IMVI [4],> 100 µM
same,CC50,SF-295,> 100 µM
same,CC50,HCT-116,> 100 µM
same,CC50,COLO 205,> 100 µM
same,CC50,NCI-H322M,> 100 µM
same,TGI,SN12C,> 100 µM
same,TGI,SK-OV-3,7.64 µM
same,TGI,OVCAR-5,> 100 µM
same,TGI,SNB-19,> 100 µM
same,TGI,SW-620,> 100 µM
same,TGI,K562 [5],> 100 µM
same,GI50,K562 [6],0.422 µM
same,growth at 0.01 µM,Hs-578T,106%
same,growth at 0.1 µM,UO-31,88%
same,growth at 1 µM,HL-60,52%
same,growth at 1 µM,IGROV-1,49%
same,growth at 10 µM,MOLT-4,13%
same,growth at 10 µM,HOP-62,-1%
same,growth at 10 µM,NCI-H226,25%
same,growth at 10 µM,NCI-H522,-7%
same,growth at 10 µM,MCF7,16%
same,growth at 100 µM,K562 [7],11%
same,growth at 100 µM,U-251,6%
same,growth at 100 µM,LOX IMVI [8],19%
same,growth at 100 µM,SK-MEL-28,36%
same,growth at 100 µM,OVCAR-8,8%
same,growth at 100 µM,NCI/ADR-RES,3%
